Assay results from ChEMBL document CHEMBL1828628, “Discovery of a tetrahydroisoquinoline-based hydroxamic acid derivative (ZYJ-34c) as histone deacetylase inhibitor with potent oral antitumor activities” (J Med Chem, 2011).
Activity calls are given as the source filed them. No cut-off for these calls is given here.

Experiments:
Mus musculus [1] = assay: Toxicity in human MDA-MB-231 cells xenografted BALB/c nu mouse assessed as change in body weight at 90 mg/kg, ip qd for 19 days; format: organism-based; parameters: dose 90 mg/kg, route intraperitoneal; conditions: in vivo, 456 h
How it was run: (§1)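 Female BALB/c-nu mice, 5–6 weeks old, bearing subcutaneous right-flank xenografts. Mice were randomized 6 per group at about 100 mm3 tumor size. Dosing was oral or intraperitoneal for 19 days; controls received an equal volume of PBS containing DMSO. Body weight was monitored regularly during treatment, and tumors were measured by caliper every three days.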

Mus musculus [2] = assay: Toxicity in human MDA-MB-231 cells xenografted BALB/c nu mouse assessed as change in body weight at 90 mg/kg, po qd for 19 days; format: organism-based; parameters: dose 90 mg/kg, route oral; conditions: in vivo, 456 h; how it was run: as §1
NB-4 = assay: Antiproliferative activity against human NB4 cells after 48 hrs by MTT assay; format: functional, cell-based; conditions: NB-4, 48 h
How it was run: (§2)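 Cells kept in RPMI1640 with 10% FBS at 37 °C, 5% CO2. Cells were passaged into 96-well plates the day before dosing and left ≥4 h before compound addition. Exposure was 48 h, then 0.5% MTT for 4 h. Formazan was extracted with DMSO for 15 min and read at 570 nm. IC50 was derived from inhibition ratios; mean of three experiments.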

Mus musculus [3] = assay: Toxicity in mouse H22 cells xenografted Kunming mouse assessed as signs of organ toxicity at 90 mg/kg, po qd for 19 days; format: organism-based; parameters: dose 90 mg/kg, route oral; conditions: in vivo, 456 h
MCF7 = assay: Antiproliferative activity against human MCF7 cells after 48 hrs by MTT assay; format: functional, cell-based; conditions: MCF7, 48 h
MDA-MB-231 [4] = assay: Antitumor activity against human MDA-MB-231 cells xenografted in BALB/c nu mouse assessed as tumor growth inhibition at 90 mg/kg, po qd for 19 days relative to control; format: functional
Mus musculus [5] = assay: Toxicity in human MDA-MB-231 cells xenografted BALB/c nu mouse assessed as signs of organ toxicity at 90 mg/kg, ip qd for 19 days; format: organism-based; parameters: dose 90 mg/kg, route intraperitoneal; conditions: in vivo, 456 h
MDA-MB-231 [6] = assay: Antitumor activity against human MDA-MB-231 cells xenografted in BALB/c nu mouse assessed as tumor growth inhibition at 90 mg/kg, ip qd for 19 days relative to control; format: functional; conditions: route intraperitoneal
[7] = Stability in artificial gastric juice; format: physicochemical; conditions: simulated gi fluid
HCT-116 [8] = assay: Antiproliferative activity against human HCT116 cells after 48 hrs by MTT assay; format: functional, cell-based; conditions: HCT-116, 48 h; how it was run: as §2
Mus musculus [9] = assay: Toxicity in human MDA-MB-231 cells xenografted BALB/c nu mouse assessed as signs of organ toxicity at 90 mg/kg, po qd for 19 days; format: organism-based; parameters: dose 90 mg/kg, route oral; conditions: in vivo, 456 h
[10] = Antiproliferative activity against human ES2 cells after 48 hrs by MTT assay; format: functional, cell-based; conditions: ES-2, 48 h; how it was run: as §2
Mus musculus [11] = assay: Toxicity in mouse H22 cells xenografted Kunming mouse assessed as signs of organ toxicity at 60 mg/kg, po qd for 19 days; format: organism-based; parameters: dose 60 mg/kg, route oral; conditions: in vivo, 456 h
Mus musculus [12] = assay: Toxicity in human HCT116 cells xenografted BALB/c nu mouse assessed as change in body weight at 90 mg/kg, po qd for 19 days; format: organism-based, HCT-116; parameters: dose 90 mg/kg, route oral; conditions: in vivo, 456 h; how it was run: as §1
MDA-MB-231 [13] = assay: Antitumor activity against human MDA-MB-231 cells xenografted in BALB/c nu mouse assessed as tumor growth inhibition at 60 mg/kg, ip qd for 19 days relative to control; format: functional; conditions: route intraperitoneal
How it was run: (§3)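 Female athymic BALB/c-nu mice, 5–6 weeks old, were inoculated subcutaneously in the right flank with RPMI1640/10% FBS-cultured tumor cells (5 × 10^6 for MDA-MB-231). At about 100 mm3 (~10 days), mice were randomized 6 per group and dosed orally or intraperitoneally for 19 days. Vehicle controls received PBS containing DMSO. TGI = (control − treated mean tumor weight)/control mean tumor weight, at end of treatment.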

[14] = biological target: 72 kDa type IV collagenase (Homo sapiens) (UniProt P08253); assay: Inhibition of MMP2
H22 = assay: Antitumor activity against mouse H22 cells xenografted in Kunming mouse assessed as reduction of pulmonary metastatic nodes in lungs at 90 mg/kg, po qd for 14 days; format: functional, organism-based; parameters: dose 90 mg/kg
Mus musculus [15] = assay: Toxicity in mouse H22 cells xenografted Kunming mouse assessed as change in body weight at 60 mg/kg, po qd for 19 days; format: organism-based; parameters: dose 60 mg/kg, route oral; conditions: in vivo, 456 h
Mus musculus [16] = assay: Toxicity in human MDA-MB-231 cells xenografted BALB/c nu mouse assessed as signs of organ toxicity at 60 mg/kg, ip qd for 19 days; format: organism-based; parameters: dose 60 mg/kg, route intraperitoneal; conditions: in vivo, 456 h
HCT-116 [17] = assay: Antitumor activity against human HCT116 cells xenografted in BALB/c nu mouse assessed as tumor growth inhibition administered as po qd for 19 days relative to control; format: functional, organism-based; how it was run: as §3
Mus musculus [18] = assay: Toxicity in human HCT116 cells xenografted BALB/c nu mouse assessed as signs of organ toxicity at 90 mg/kg, po qd for 19 days; format: organism-based, HCT-116; parameters: dose 90 mg/kg, route oral; conditions: in vivo, 456 h
Mus musculus [19] = assay: Toxicity in human MDA-MB-231 cells xenografted BALB/c nu mouse assessed as change in body weight at 60 mg/kg, ip qd for 19 days; format: organism-based; parameters: dose 60 mg/kg, route intraperitoneal; conditions: in vivo, 456 h; how it was run: as §1
Mus musculus [20] = assay: Toxicity in mouse H22 cells xenografted Kunming mouse assessed as change in body weight at 90 mg/kg, po qd for 19 days; format: organism-based; parameters: dose 90 mg/kg, route oral; conditions: in vivo, 456 h
Histone deacetylase 8 = biological target: T1, Histone deacetylase 8 (Homo sapiens, UniProt Q9BY41); assay: Inhibition of HDAC8 using Boc-Lys (acetyl)-AMC as substrate after 30 mins by fluorescence assay
T1 sequence (Q9BY41 whole entry): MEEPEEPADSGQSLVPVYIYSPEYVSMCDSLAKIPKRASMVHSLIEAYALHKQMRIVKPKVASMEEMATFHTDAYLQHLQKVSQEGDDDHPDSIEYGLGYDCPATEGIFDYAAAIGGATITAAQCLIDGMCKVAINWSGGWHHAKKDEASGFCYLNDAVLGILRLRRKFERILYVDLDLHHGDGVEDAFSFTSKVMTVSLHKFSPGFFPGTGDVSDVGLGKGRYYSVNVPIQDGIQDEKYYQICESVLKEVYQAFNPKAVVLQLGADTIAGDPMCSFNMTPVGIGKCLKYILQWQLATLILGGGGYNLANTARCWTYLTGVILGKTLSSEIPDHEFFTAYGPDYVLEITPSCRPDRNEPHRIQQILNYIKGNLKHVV
How it was run: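 Enzyme (HeLa nuclear extract, HDAC6 or HDAC8) preincubated 5 min with a series of compound concentrations. Fluorogenic Boc-Lys(acetyl)-AMC substrate then added and incubated 37 °C for 30 min. Reaction stopped with developer containing trypsin and TSA, 20 min at 37 °C. Fluorescence read at ex 390/em 460 nm. Inhibition taken relative to control wells; IC50 from regression of concentration/inhibition data.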

Mus musculus [21] = assay: Toxicity in human HCT116 cells xenografted BALB/c nu mouse assessed as signs of organ toxicity at 60 mg/kg, po qd for 19 days; format: organism-based, HCT-116; parameters: dose 60 mg/kg, route oral; conditions: in vivo, 456 h
[22] = biological target: Aminopeptidase N (Homo sapiens) (UniProt P15144); assay: Inhibition of aminopeptidase N
K562 = assay: Antiproliferative activity against human K562 cells after 48 hrs by MTT assay; format: functional, cell-based; conditions: K562, 48 h; how it was run: as §2
[23] = Mus musculus, MDA-MB-231, ip, 456 h, read-out: TGI

Sequence of 72 kDa type IV collagenase (Homo sapiens) (P08253 110-660 limits assumed): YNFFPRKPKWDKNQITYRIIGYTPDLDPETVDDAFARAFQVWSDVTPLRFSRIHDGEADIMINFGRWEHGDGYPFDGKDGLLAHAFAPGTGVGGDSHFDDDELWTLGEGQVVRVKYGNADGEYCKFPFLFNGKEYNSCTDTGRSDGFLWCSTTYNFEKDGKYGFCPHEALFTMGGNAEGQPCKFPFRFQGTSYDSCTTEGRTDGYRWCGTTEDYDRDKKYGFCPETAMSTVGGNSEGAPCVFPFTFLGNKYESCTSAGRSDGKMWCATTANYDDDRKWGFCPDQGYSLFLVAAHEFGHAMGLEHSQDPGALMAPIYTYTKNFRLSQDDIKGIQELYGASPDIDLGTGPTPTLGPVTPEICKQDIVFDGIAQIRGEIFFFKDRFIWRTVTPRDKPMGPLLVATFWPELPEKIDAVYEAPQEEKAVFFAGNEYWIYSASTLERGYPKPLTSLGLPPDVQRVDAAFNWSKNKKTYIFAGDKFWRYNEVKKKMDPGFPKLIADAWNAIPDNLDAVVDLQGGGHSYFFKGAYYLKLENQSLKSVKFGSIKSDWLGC
Sequence of Aminopeptidase N (Homo sapiens) (P15144 whole entry): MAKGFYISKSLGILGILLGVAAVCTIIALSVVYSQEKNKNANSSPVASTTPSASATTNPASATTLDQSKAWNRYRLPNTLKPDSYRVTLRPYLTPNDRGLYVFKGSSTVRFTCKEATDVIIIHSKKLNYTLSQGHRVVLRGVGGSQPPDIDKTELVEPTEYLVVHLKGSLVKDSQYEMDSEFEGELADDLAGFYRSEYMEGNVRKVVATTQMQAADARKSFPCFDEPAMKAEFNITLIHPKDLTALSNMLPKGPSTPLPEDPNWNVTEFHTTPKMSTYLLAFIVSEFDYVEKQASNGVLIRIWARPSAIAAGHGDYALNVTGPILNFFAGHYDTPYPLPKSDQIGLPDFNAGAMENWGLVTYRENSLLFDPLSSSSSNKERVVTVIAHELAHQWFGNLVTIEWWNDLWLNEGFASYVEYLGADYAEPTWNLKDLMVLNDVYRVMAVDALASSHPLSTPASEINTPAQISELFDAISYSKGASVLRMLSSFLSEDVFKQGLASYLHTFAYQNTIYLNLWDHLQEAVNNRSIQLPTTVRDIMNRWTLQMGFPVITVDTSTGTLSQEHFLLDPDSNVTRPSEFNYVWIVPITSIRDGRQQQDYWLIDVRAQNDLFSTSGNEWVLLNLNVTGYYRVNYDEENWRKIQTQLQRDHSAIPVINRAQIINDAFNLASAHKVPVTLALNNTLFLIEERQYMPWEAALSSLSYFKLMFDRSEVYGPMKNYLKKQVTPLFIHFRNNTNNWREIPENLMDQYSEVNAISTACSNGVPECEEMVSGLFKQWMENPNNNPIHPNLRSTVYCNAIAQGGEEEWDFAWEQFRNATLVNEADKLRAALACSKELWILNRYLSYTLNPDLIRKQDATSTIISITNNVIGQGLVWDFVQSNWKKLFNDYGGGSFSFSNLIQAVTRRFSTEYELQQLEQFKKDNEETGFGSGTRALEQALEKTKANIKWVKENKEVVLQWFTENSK

SMILES: CC[C@H](C)[C@H](NC(=O)CC(C)(C)C)C(=O)N1Cc2cc(OCC(=O)NO)ccc2C[C@H]1C(=O)Nc1ccc(OC)cc1
- Activity (Mus musculus [1]): Non-toxic
- Activity (Mus musculus [2]): Non-toxic
- IC50 (NB-4): 2690 nM
- Activity (Mus musculus [3]): Non-toxic
- IC50 (MCF7): 3200 nM
- T/C (MDA-MB-231 [4]): 30%
- inhibition in vivo at 90 mg/kg (MDA-MB-231 [4]; Mus musculus, MDA-MB-231, 456 h, read-out: TGI): 66%
- Activity (Mus musculus [5]): Non-toxic
- inhibition in vivo at 90 mg/kg (MDA-MB-231 [6]; [23]): 51%
- T/C (MDA-MB-231 [6]): 37%
- Stability [7]: Stable
- IC50 (HCT-116 [8]): 770 nM
- Activity (Mus musculus [9]): Non-toxic
- IC50 [10]: 12900 nM
- Activity (Mus musculus [11]): Non-toxic
- Activity (Mus musculus [12]): Non-toxic
- inhibition in vivo at 60 mg/kg (MDA-MB-231 [13]; [23]): 45%
- T/C (MDA-MB-231 [13]): 62%
- inhibition [14]: inactive
- Activity (H22): Active
- Activity (Mus musculus [15]): Non-toxic
- Activity (Mus musculus [16]): Non-toxic
- TGI (HCT-116 [17]): Dose-dependent effect
- Activity (Mus musculus [18]): Non-toxic
- Activity (Mus musculus [19]): Non-toxic
- Activity (Mus musculus [20]): Non-toxic
- IC50 (Histone deacetylase 8): 146 nM
- Activity (Mus musculus [21]): Non-toxic
- inhibition [22]: Active
- IC50 (K562): 3470 nM
